Pf Dd2 growth: blocks growth of Plasmodium falciparum Dd2 parasites; P. falciparum Dd2 growth, SYBR Green, 72 h; stronger effect = lower value; activity change, % at 10 µM; 94,000 tested, 2.3% active; in the data active = activity change below about -80%; inconclusive = no clear call, values can overlap the other calls
KDM4C inh: inhibitors of human demethylase GASC-1 KDM4C; Q9H3R0; AID 720574; 96,000 tested, 0.15% active; GST-KDM4C 2-372, H3K9me3 peptide, LANCE TR-FRET; inhibition, % at 12.5 µM;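 active = mean replicate inhibition above about 25%, with at least 55% of replicates also reaching it, limit read from the data, passing the limit was not always enough; inconclusive = only one of those two conditions met; inactive = neither condition met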
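System: N-terminal GST-fused human GASC-1 (KDM4C) fragment, residues 2-372 / Amount: 10 nM GST-KDM4C in enzyme reaction / Also added: H3K9me3 peptide with Fe(II)/2OG / Times: 30 min demethylation and 1 h detection at room temperature / Signal: LANCE TR-FRET / Read-out basis: Fall in 671/618 emission ratio as inhibition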
IDH1 R132H inh: inhibitors of human IDH1 R132H; O75874; IDH1 R132H reductase, diaphorase/resazurin fluorescence, 60 min; inhibition, % at 10 µM; 70,000 tested, 0.18% active; AID 624101; in the data active = inhibition above about 34%; inconclusive = no clear call, values can overlap the other calls; inactive = below about 11%
Target sequence (O75874 whole entry R132H): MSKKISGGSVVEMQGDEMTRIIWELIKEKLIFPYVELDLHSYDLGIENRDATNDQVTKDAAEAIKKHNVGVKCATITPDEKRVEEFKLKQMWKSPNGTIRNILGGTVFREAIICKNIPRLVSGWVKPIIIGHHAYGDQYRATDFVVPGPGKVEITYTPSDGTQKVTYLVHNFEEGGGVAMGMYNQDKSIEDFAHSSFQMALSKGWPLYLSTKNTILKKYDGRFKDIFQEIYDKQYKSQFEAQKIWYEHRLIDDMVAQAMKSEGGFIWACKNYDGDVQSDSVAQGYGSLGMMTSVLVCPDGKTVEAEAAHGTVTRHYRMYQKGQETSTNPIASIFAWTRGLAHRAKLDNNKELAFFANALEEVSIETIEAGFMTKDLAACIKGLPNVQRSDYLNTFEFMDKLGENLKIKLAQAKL
T cruzi growth-1: inhibitors of T. cruzi proliferation. 77,000 tested, 5.9% active. T. cruzi beta-gal in NIH3T3, GalScreen luminescence, 90 h. inhibition, % at 8.34 µM. AID 624255;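 active = mean inhibition above about 93%, with at least 55% of replicates each passing it, limit read from the data, passing the limit was not always enough; inconclusive = only one of those two conditions holds; inactive = neither condition holds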
T cruzi growth-2: Trypanosoma cruzi proliferation inhibition | shares compounds with T cruzi growth-1 | T. cruzi beta-gal in NIH3T3, GalScreen luminescence, 90 h | inhibition, % at 8.35 µM | 5,600 tested, 72% active | AID 651739;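 active = mean replicate inhibition above about 95% and at least 55% of replicates individually reaching it, limit read from the data; inconclusive = only one of the two criteria is met; inactive = neither criterion is met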
T cruzi growth-3: inhibitors of T. cruzi proliferation; shares compounds with T cruzi growth-1; inhibition, % at 2.09 µM; 5,600 tested, 21% active; T. cruzi beta-gal in NIH3T3, GalScreen luminescence, 90 h;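 active = mean inhibition above about 95%, with at least 55% of replicates also reaching it, limit read from the data; inconclusive = meets just one of the two conditions; inactive = meets neither condition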
3T3 cytotox: kills mouse NIH/3T3 fibroblasts; shares compounds with T cruzi growth-1; NIH/3T3 viability, CellTiter-Glo ATP luminescence, 90 h; cytotoxicity (signal decrease), % at 8.35 µM; 5,600 tested, 14% active;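 active = mean signal decrease across replicates above about 35% based on untreated-well scatter, with enough replicates individually passing, limit read from the data; inconclusive = no rule stated though some were filed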
NIH3T3 tox 2: cytotoxicity in mouse NIH/3T3 fibroblasts; shares compounds with T cruzi growth-1; NIH/3T3 viability, CellTiter-Glo ATP luminescence, 90 h; inhibition, % at 24.9 µM; 5,600 tested, 56% active; AID 651744;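 active = mean loss of cell viability signal at or above a set limit, and enough replicates individually reaching it; inconclusive = meets only the mean limit or only the replicate share; inactive = meets neither condition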
Each line names hits and unclear results; the compound was inactive in the other large screens (follow-up assays come after a bar, where shown). An excerpt weighted towards active compounds, which were near 5.9% of everything screened.

CO[C@@H]1CN(C)C(=O)c2cc(NS(C)(=O)=O)ccc2OC[C@H](C)N(Cc2nccs2)C[C@H]1C	none
C[C@@H]1CN([C@H](C)CO)C(=O)c2cc(C3=CCCC3)cnc2O[C@H]1CN(C)C(=O)Nc1ccc(C(F)(F)F)cc1	T cruzi growth-1 102 (no result: IDH1 R132H inh) | T cruzi growth-2 98 | T cruzi growth-3 inactive | 3T3 cytotox inactive | NIH3T3 tox 2 59
CCCC#Cc1ccc([C@@H]2[C@H](CO)N3CCCCN(CC4CC4)C[C@@H]23)cc1	none (no result: IDH1 R132H inh)
COc1ccc(CN(C)C[C@H]2OCCCC[C@@H](C)Oc3ccc(NC(=O)Cc4ccccc4)cc3C(=O)N([C@@H](C)CO)C[C@@H]2C)cc1	none (no result: IDH1 R132H inh)
COCC(=O)N1CCCCN2[C@H](C1)[C@H](c1ccc(-c3ccc(OC)cc3)cc1)[C@@H]2CO	none (no result: IDH1 R132H inh)
C[C@@H]1CCCCO[C@@H](CN(C)C(=O)c2ccccc2)[C@@H](C)CN([C@H](C)CO)C(=O)c2cc(N(C)C)ccc2O1	none
Cc1noc(C)c1S(=O)(=O)Nc1ccc2c(c1)CC(=O)N([C@@H](C)CO)C[C@@H](C)[C@@H](CN(C)S(=O)(=O)c1ccc(F)cc1)O2	none
O=S(=O)(c1ccccc1F)N1CC[C@@H]2[C@H](CO)Nc3ccc(-c4ccc(F)cc4)cc3[C@@H]21	T cruzi growth-1 inconclusive (no result: IDH1 R132H inh) | T cruzi growth-2 inactive | T cruzi growth-3 inactive | 3T3 cytotox inactive | NIH3T3 tox 2 105
CN1C(=O)c2cc(NC(=O)c3ccc(F)c(F)c3)ccc2OC[C@@H]2O[C@H](CC(=O)N[C@@H]3CCN(Cc4ccccc4)C3)CC[C@H]21	T cruzi growth-1 105.8 (no result: Pf Dd2 growth, IDH1 R132H inh) | T cruzi growth-2 113.8 | T cruzi growth-3 inactive | 3T3 cytotox inactive | NIH3T3 tox 2 inactive
CO[C@H]1CN(C)C(=O)c2cc(NS(=O)(=O)c3ccccc3C)ccc2OC[C@H](C)N(C)C[C@H]1C	none
COCc1cn(CC[C@@H]2CC[C@@H](NC(=O)c3ccncc3)[C@@H](CO)O2)nn1	T cruzi growth-1 126.7 | T cruzi growth-2 inactive | T cruzi growth-3 inactive | 3T3 cytotox inactive | NIH3T3 tox 2 inactive
COc1ccc(S(=O)(=O)N[C@@H]2C=C[C@H](CC(=O)N3CCC(Cc4ccccc4)CC3)O[C@@H]2CO)cc1	T cruzi growth-1 inconclusive | T cruzi growth-2 inactive | T cruzi growth-3 inactive | 3T3 cytotox inactive | NIH3T3 tox 2 32
COCC(=O)N1CCCCN2[C@H](C1)[C@@H](c1ccc(-c3ccc(C)cc3)cc1)[C@@H]2CO	none (no result: IDH1 R132H inh)
C[C@@H]1CN([C@@H](C)CO)S(=O)(=O)c2ccc(-c3ccc(F)cc3)cc2O[C@H]1CN(C)C(=O)C1CCCCC1	T cruzi growth-1 105.3 (no result: IDH1 R132H inh) | T cruzi growth-2 100.9 | T cruzi growth-3 inactive | 3T3 cytotox 51.5 | NIH3T3 tox 2 46.8
O=C(C[C@H]1CC[C@H]2[C@@H](COC[C@@H](O)CN2Cc2ccc(Oc3ccccc3)cc2)O1)Nc1nccs1	T cruzi growth-1 152 (no result: IDH1 R132H inh) | T cruzi growth-2 102 | T cruzi growth-3 inactive | 3T3 cytotox inactive | NIH3T3 tox 2 inactive
O=C(C[C@H]1C[C@H]2c3cc(NC(=O)NC4CCCCC4)ccc3O[C@H]2[C@@H](CO)O1)NCc1ccccc1	T cruzi growth-1 97.4 | T cruzi growth-2 inactive | T cruzi growth-3 inactive | 3T3 cytotox inactive | NIH3T3 tox 2 inactive
COc1cccc(-c2ccc3c(c2)[C@@H]2[C@@H](CCN2S(=O)(=O)c2ccccc2C)[C@H](CO)N3)c1	none (no result: IDH1 R132H inh)
O=C(C[C@H]1C[C@@H]2c3cc(NC(=O)c4ccc5c(c4)OCO5)ccc3O[C@@H]2[C@@H](CO)O1)NCc1ccc(Cl)cc1	T cruzi growth-1 101 | T cruzi growth-2 101 | T cruzi growth-3 inactive | 3T3 cytotox inactive | NIH3T3 tox 2 inactive
O=C(C[C@@H]1CC[C@H]2[C@@H](COC[C@@H](O)CN2C(=O)c2ccncc2)O1)NCc1ccc(-c2ccccc2)cc1	T cruzi growth-1 116.7 (no result: IDH1 R132H inh) | T cruzi growth-2 inactive | T cruzi growth-3 inactive | 3T3 cytotox inactive | NIH3T3 tox 2 inactive
COc1ccc(CN(C)C[C@@H]2OCCCC[C@@H](C)Oc3ccc(NC(=O)Nc4ccc(OC)cc4)cc3C(=O)N([C@H](C)CO)C[C@H]2C)cc1	Pf Dd2 growth inconclusive (no result: KDM4C inh, IDH1 R132H inh)
C[C@@H]1CN([C@@H](C)CO)C(=O)c2cccc(NC(=O)CCCCCC(=O)Nc3ccccc3N)c2O[C@@H]1CN(C)S(=O)(=O)c1ccc(Cl)cc1	Pf Dd2 growth -93, T cruzi growth-1 98 | T cruzi growth-2 103 | T cruzi growth-3 inactive | 3T3 cytotox inactive | NIH3T3 tox 2 inactive
